Data from BindingDB's records for doi:10.1021/jm020269o (The Pennsylvania State University, 2003).
pIC50: −log10 of the molar value.

How the values were obtained:
[1] = target: T1, Bifunctional epoxide hydrolase 2 (Mus musculus, UniProt P34914); test: Inhibitory activity against murine soluble epoxide hydrolase
T1 sequence (P34914 whole entry): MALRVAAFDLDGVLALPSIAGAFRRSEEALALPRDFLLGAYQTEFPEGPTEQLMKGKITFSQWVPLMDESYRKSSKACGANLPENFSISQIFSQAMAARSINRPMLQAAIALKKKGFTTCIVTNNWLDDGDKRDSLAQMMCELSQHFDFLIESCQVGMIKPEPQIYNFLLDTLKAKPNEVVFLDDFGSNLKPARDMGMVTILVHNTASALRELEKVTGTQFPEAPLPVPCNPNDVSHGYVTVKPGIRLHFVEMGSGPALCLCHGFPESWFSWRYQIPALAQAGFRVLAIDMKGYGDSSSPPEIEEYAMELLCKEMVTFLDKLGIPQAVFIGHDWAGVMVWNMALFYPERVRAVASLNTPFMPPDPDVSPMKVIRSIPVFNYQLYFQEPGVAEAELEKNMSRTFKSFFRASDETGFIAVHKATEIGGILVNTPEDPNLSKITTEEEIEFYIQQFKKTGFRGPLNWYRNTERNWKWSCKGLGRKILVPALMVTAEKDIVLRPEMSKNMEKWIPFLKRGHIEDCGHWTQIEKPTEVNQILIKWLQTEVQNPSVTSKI
In short: (§1)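 Recombinant sEH (human HsEH or mouse MsEH) was expressed in baculovirus, affinity-purified to at least 97% purity, and had no detectable esterase or glutathione transferase activity. Enzyme (HsEH 0.20 µM, MsEH 0.10 µM) was preincubated with inhibitor for 5 min at 30 °C in pH 7.4 sodium phosphate buffer. Racemic 4-nitrophenyl-trans-2,3-epoxy-3-phenylpropyl carbonate (40 µM) was then added. 4-Nitrophenolate was read at 405 nm over 1 min. Assays were run in triplicate, with inhibitor up to 500 µM. IC50 came from regression of at least five points.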

[2] = target: T2, Bifunctional epoxide hydrolase 2 (Homo sapiens, UniProt P34913); test: Inhibitory activity against human soluble epoxide hydrolase; in short: as §1
T2 sequence (P34913 whole entry): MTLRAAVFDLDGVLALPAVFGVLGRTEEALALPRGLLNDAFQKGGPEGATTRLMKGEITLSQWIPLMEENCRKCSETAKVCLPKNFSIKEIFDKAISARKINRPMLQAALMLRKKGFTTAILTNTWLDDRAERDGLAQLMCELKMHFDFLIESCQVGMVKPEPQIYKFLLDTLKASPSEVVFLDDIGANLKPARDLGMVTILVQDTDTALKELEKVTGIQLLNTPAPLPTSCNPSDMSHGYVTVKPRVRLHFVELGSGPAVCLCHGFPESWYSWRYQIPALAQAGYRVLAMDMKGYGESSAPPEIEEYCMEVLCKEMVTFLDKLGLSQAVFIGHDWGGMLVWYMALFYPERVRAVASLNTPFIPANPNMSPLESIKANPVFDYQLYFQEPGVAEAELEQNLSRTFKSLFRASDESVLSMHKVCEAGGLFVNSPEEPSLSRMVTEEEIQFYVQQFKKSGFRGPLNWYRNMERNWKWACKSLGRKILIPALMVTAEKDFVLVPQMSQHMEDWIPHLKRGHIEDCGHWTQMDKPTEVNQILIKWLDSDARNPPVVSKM

pIC50 [1]	pIC50 [2]	Compound
7.00	6.26	CCCCCCCCCCCCNC(=O)NC1CCCC1 [1-Cyclopentyl-3-dodecyl-urea]
6.89	3.64	CCCCCCCCCCCCNC(=O)NCC(C)(C)C(C)(C)C [1-Dodecyl-3-(2,2,3,3-tetramethyl-butyl)-urea]

The remaining lines, values behind:

Compound	pIC50 [1]	pIC50 [2]
CCCCCCNC(=O)NC [1-Hexyl-3-methyl-urea]	3.65	–
CN(C(=O)NC1CCCCC1)c1ccccc1 [3-Cyclohexyl-1-methyl-1-phenyl-urea]	3.71	3.89
CC(C)(C)OC(=O)CNC(=O)NC1CCCCC1 [(3-Cyclohexyl-ureido)-acetic acid tert-butyl ester]	5.36	4.72
O=C(Nc1ccc(Cl)c(Cl)c1)Nc1ccc(Cl)c(Cl)c1 [US8815951, 299]	–	6.59
